From ChEMBL document CHEMBL5058577, “EUbOPEN Chemogenomics Library 2 (Multiplex)” (2022)

System: Fibroblast
Test: Multiplex assay against human fibroblast
Format: toxicity, cell-based
Summary of the method: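 With compound added, live cells were imaged on a CQ1 microscope at 37°C and 5% CO2; staining with Hoechst33342, BioTracker Green Microtubule Cytoskeleton Dye, MitoTracker Red and Annexin V Alexa Fluor 680 had been done at seeding. The CellPathfinder machine-learning gating scheme split cells into Hoechst high-intensity objects or normal cells, normal cells into healthy, pyknosed or fragmented nuclei, and pyknosed cells into mitotic or apoptotic. The tubulin, mitochondrial-mass and membrane-permeability phenotypes are per cents of healthy-nucleus cells.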

[1] = 12 h, 1 µM, compound concentration 1 uM, replicate 1
[2] = 12 h, 1 µM, compound concentration 1 uM, replicate 2
[3] = 12 h, 10 µM, compound concentration 10 uM, replicate 1
[4] = 12 h, 10 µM, compound concentration 10 uM, replicate 2
[5] = 24 h, 1 µM, compound concentration 1 uM, replicate 1
[6] = 24 h, 1 µM, compound concentration 1 uM, replicate 2
[7] = 24 h, 10 µM, compound concentration 10 uM, replicate 1
[8] = 24 h, 10 µM, compound concentration 10 uM, replicate 2
[9] = 48 h, 1 µM, compound concentration 1 uM, replicate 1
[10] = 48 h, 1 µM, compound concentration 1 uM, replicate 2
[11] = 48 h, 10 µM, compound concentration 10 uM, replicate 1
[12] = 48 h, 10 µM, compound concentration 10 uM, replicate 2

SMILES: CN1CCN(c2cc(-c3ccccc3)nc(N)n2)CC1
- Population Apoptotic (%) [1]: 47%
- Population Fragmented Nuclei (%) [1]: 15%
- Population Healthy Nuclei (%) [1]: 68%
- Population Hoechst High Intensity Objects (%) [1]: 2%
- Population Membrane Permeable-Phenotype (%) [1]: 1%
- Population Mitochondria Different-Phenotype (%) [1]: 10%
- Population Mitotic Cells (%) [1]: 52%
- Population Normal (%) [1]: 97%
- Population Pyknosed Nuclei (%) [1]: 15%
- Population Tubulin-Different-Phenotype (%) [1]: 25%
- Total Cell Count [1]: 135
- Population Apoptotic (%) [2]: 37%
- Population Fragmented Nuclei (%) [2]: 28%
- Population Healthy Nuclei (%) [2]: 45%
- Population Hoechst High Intensity Objects (%) [2]: 5%
- Population Membrane Permeable-Phenotype (%) [2]: 11%
- Population Mitochondria Different-Phenotype (%) [2]: 11%
- Population Mitotic Cells (%) [2]: 62%
- Population Normal (%) [2]: 94%
- Population Pyknosed Nuclei (%) [2]: 26%
- Population Tubulin-Different-Phenotype (%) [2]: 66%
- Total Cell Count [2]: 97
- Population Apoptotic (%) [3]: 48%
- Population Fragmented Nuclei (%) [3]: 16%
- Population Healthy Nuclei (%) [3]: 67%
- Population Hoechst High Intensity Objects (%) [3]: 2%
- Population Membrane Permeable-Phenotype (%) [3]: 0%
- Population Mitochondria Different-Phenotype (%) [3]: 6%
- Population Mitotic Cells (%) [3]: 51%
- Population Normal (%) [3]: 97%
- Population Pyknosed Nuclei (%) [3]: 15%
- Population Tubulin-Different-Phenotype (%) [3]: 44%
- Total Cell Count [3]: 216
- Population Apoptotic (%) [4]: 36%
- Population Fragmented Nuclei (%) [4]: 40%
- Population Healthy Nuclei (%) [4]: 36%
- Population Hoechst High Intensity Objects (%) [4]: 7%
- Population Membrane Permeable-Phenotype (%) [4]: 10%
- Population Mitochondria Different-Phenotype (%) [4]: 12%
- Population Mitotic Cells (%) [4]: 64%
- Population Normal (%) [4]: 92%
- Population Pyknosed Nuclei (%) [4]: 22%
- Population Tubulin-Different-Phenotype (%) [4]: 67%
- Total Cell Count [4]: 118
- Population Apoptotic (%) [5]: 75%
- Population Fragmented Nuclei (%) [5]: 17%
- Population Healthy Nuclei (%) [5]: 65%
- Population Hoechst High Intensity Objects (%) [5]: 2%
- Population Membrane Permeable-Phenotype (%) [5]: 1%
- Population Mitochondria Different-Phenotype (%) [5]: 3%
- Population Mitotic Cells (%) [5]: 25%
- Population Normal (%) [5]: 97%
- Population Pyknosed Nuclei (%) [5]: 16%
- Population Tubulin-Different-Phenotype (%) [5]: 19%
- Total Cell Count [5]: 145
- Population Apoptotic (%) [6]: 47%
- Population Fragmented Nuclei (%) [6]: 36%
- Population Healthy Nuclei (%) [6]: 44%
- Population Membrane Permeable-Phenotype (%) [6]: 8%
- Population Mitochondria Different-Phenotype (%) [6]: 8%
- Population Mitotic Cells (%) [6]: 52%
- Population Pyknosed Nuclei (%) [6]: 18%
- Population Tubulin-Different-Phenotype (%) [6]: 50%
- Total Cell Count [6]: 106
- Population Apoptotic (%) [7]: 41%
- Population Fragmented Nuclei (%) [7]: 12%
- Population Healthy Nuclei (%) [7]: 70%
- Population Hoechst High Intensity Objects (%) [7]: 2%
- Population Membrane Permeable-Phenotype (%) [7]: 1%
- Population Mitochondria Different-Phenotype (%) [7]: 6%
- Population Mitotic Cells (%) [7]: 58%
- Population Normal (%) [7]: 97%
- Population Pyknosed Nuclei (%) [7]: 17%
- Population Tubulin-Different-Phenotype (%) [7]: 41%
- Total Cell Count [7]: 213
- Population Apoptotic (%) [8]: 29%
- Population Fragmented Nuclei (%) [8]: 33%
- Population Healthy Nuclei (%) [8]: 43%
- Population Membrane Permeable-Phenotype (%) [8]: 4%
- Population Mitotic Cells (%) [8]: 70%
- Population Pyknosed Nuclei (%) [8]: 23%
- Population Tubulin-Different-Phenotype (%) [8]: 64%
- Total Cell Count [8]: 107
- Population Apoptotic (%) [9]: 70%
- Population Fragmented Nuclei (%) [9]: 22%
- Population Healthy Nuclei (%) [9]: 62%
- Population Hoechst High Intensity Objects (%) [9]: 2%
- Population Membrane Permeable-Phenotype (%) [9]: 0%
- Population Mitochondria Different-Phenotype (%) [9]: 2%
- Population Mitotic Cells (%) [9]: 30%
- Population Normal (%) [9]: 97%
- Population Pyknosed Nuclei (%) [9]: 15%
- Population Tubulin-Different-Phenotype (%) [9]: 20%
- Total Cell Count [9]: 137
- Population Apoptotic (%) [10]: 50%
- Population Fragmented Nuclei (%) [10]: 36%
- Population Healthy Nuclei (%) [10]: 49%
- Population Hoechst High Intensity Objects (%) [10]: 3%
- Population Membrane Permeable-Phenotype (%) [10]: 2%
- Population Mitochondria Different-Phenotype (%) [10]: 6%
- Population Mitotic Cells (%) [10]: 50%
- Population Normal (%) [10]: 96%
- Population Pyknosed Nuclei (%) [10]: 14%
- Population Tubulin-Different-Phenotype (%) [10]: 54%
- Total Cell Count [10]: 101
- Population Apoptotic (%) [11]: 40%
- Population Fragmented Nuclei (%) [11]: 26%
- Population Healthy Nuclei (%) [11]: 58%
- Population Hoechst High Intensity Objects (%) [11]: 3%
- Population Membrane Permeable-Phenotype (%) [11]: 0%
- Population Mitochondria Different-Phenotype (%) [11]: 0%
- Population Mitotic Cells (%) [11]: 59%
- Population Normal (%) [11]: 96%
- Population Pyknosed Nuclei (%) [11]: 14%
- Population Tubulin-Different-Phenotype (%) [11]: 31%
- Total Cell Count [11]: 227
- Population Apoptotic (%) [12]: 66%
- Population Fragmented Nuclei (%) [12]: 50%
- Population Healthy Nuclei (%) [12]: 39%
- Population Membrane Permeable-Phenotype (%) [12]: 9%
- Population Mitochondria Different-Phenotype (%) [12]: 9%
- Population Mitotic Cells (%) [12]: 33%
- Population Pyknosed Nuclei (%) [12]: 10%
- Population Tubulin-Different-Phenotype (%) [12]: 60%
- Total Cell Count [12]: 114
